These results are taken from ChEMBL document CHEMBL3414433, “Discovery and profiling of a selective and efficacious Syk inhibitor” (J Med Chem, 2015).

Data set [1] has as its system Rattus norvegicus. Kind of data set: In vivo inhibition of Syk in Lewis rat assessed as reduction in FcgR-induced SLP76 phosphorylation in peripheral blood monocytes at 3 to 30 mg/kg, po measured after 2 to 24 hrs. Type of data set: functional, organism-based. On the set-up: route oral.
In data set [2] the target is T1, Mitogen-activated protein kinase kinase kinase 2 (Homo sapiens, UniProt Q9Y2U5).
T1 sequence (Q9Y2U5 whole entry): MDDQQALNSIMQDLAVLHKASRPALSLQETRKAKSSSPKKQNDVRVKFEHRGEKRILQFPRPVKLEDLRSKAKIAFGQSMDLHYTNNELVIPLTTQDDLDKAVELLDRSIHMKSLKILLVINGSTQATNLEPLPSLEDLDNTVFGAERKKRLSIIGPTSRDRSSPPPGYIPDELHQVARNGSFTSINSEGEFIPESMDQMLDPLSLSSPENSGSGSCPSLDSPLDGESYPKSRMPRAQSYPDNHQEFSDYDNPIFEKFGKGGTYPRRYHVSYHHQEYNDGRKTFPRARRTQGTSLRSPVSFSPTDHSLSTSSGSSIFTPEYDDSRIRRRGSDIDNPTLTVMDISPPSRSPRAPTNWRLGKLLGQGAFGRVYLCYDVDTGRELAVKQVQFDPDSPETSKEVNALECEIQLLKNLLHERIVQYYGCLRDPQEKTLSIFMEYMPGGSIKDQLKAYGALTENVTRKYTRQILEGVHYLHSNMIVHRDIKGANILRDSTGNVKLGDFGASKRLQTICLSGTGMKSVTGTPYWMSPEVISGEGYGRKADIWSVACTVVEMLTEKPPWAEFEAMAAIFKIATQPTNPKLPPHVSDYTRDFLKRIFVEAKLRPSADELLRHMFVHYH
Description: Competitive binding affinity to human MAP3K2.

Data set [3] is described as follows: Clearance in Beagle dog at 0.1 mg/kg, iv and 0.3 mg/kg, po. In kind it is ADME, organism-based, Canis lupus familiaris. The conditions noted are these: in vivo. In outline:
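One-in-one dosing in Beagle dogs: i.v. 0.1 mg/kg in NMP/PEG200 (3:7); p.o. 0.3 mg/kg in MC/water (0.5:99.5). Exposure values dose normalized.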

Data set [4] can be described thus: Drug uptake in blood of Lewis rat collagen-induced arthritis model at 30 mg/kg, po qd administered on day 15 post immunization measured at 4 hrs on day 18. In kind it is ADME, organism-based. On the set-up: dose 30 mg/kg, route oral. The conditions noted are these: read-out: Drug uptake. In outline:
(§1)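 Collagen-arthritic Lewis rats given 3, 10 or 30 mg/kg p.o. once daily from day 15; blood levels measured on day 18 (third day of treatment) at 4, 8 and 24 h after dosing.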

The nature of data set [5]: Volume of distribution at steady state in Beagle dog at 0.1 mg/kg, iv and 0.3 mg/kg, po. Type of data set: ADME, organism-based, Canis lupus familiaris. The conditions noted are these: in vivo, read-out: Vdss. In outline:
(§2)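 Beagle dogs dosed one-in-one. The i.v. dose was 0.1 mg/kg in NMP/PEG200 (3:7), and the p.o. dose was 0.3 mg/kg in MC/water (0.5:99.5). Blood levels were followed after each route.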

For data set [6], the target named is Tyrosine-protein kinase SYK (Homo sapiens, UniProt P43405).
The nature of data set [7]: Drug uptake in blood of Lewis rat collagen-induced arthritis model at 3 mg/kg, po qd administered on day 15 post immunization measured at 24 hrs on day 18. Type of data set: ADME, organism-based. The settings on record: read-out: Drug uptake. Also noted: dose 3 mg/kg, route oral. The gist of the method: as §1
The nature of data set [8]: Drug uptake in blood of Lewis rat collagen-induced arthritis model at 3 mg/kg, po qd administered on day 15 post immunization measured at 4 hrs on day 18. The settings on record: read-out: Drug uptake. Type of data set: ADME, organism-based. On the set-up: dose 3 mg/kg, route oral. The gist of the method:
as §1

Data set [9] has as its target Serine/threonine-protein kinase PAK 5 (Homo sapiens, UniProt Q9P286). Description: Competitive binding affinity to human PAK7.
Data set [10] is described as follows: Drug uptake in Lewis rat blood at 22 mg/kg, po measured after 24 hrs. In kind it is ADME, organism-based. Also noted: dose 22 mg/kg, route oral. The conditions noted are these: read-out: Drug uptake. The gist of the method:
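Single oral dose of 22 mg/kg to Lewis rats; blood sampled at 2, 4 and 24 h after dosing for compound level and ex vivo FcγR-induced phospho-SLP76 in peripheral blood monocytes.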

Data set [11] is described as follows: Drug uptake in blood of Lewis rat collagen-induced arthritis model at 30 mg/kg, po qd administered on day 15 post immunization measured at 8 hrs on day 18. In kind it is ADME, organism-based. On the set-up: dose 30 mg/kg, route oral. The settings on record: read-out: Drug uptake. In outline: as §1
Data set [12] is described as follows: Oral bioavailability in Sprague-Dawley rat at 3 mg/kg administered as cassette dosing. Type of data set: ADME, organism-based. The conditions noted are these: in vivo. In outline: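 Rats were dosed i.v. at 1 mg/kg in NMP/PEG200 (3:7) and p.o. at 3 mg/kg in CMC/water/Tween (0.5:99:0.5). PK parameters were derived from blood concentration–time curves for both routes.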

A short description of data set [13]: Mean residence time in Beagle dog at 0.1 mg/kg, iv and 0.3 mg/kg, po. In kind it is ADME, organism-based, Canis lupus familiaris. The conditions noted are these: in vivo. In outline:
as §2

Another data set concerns the target hERG (KCNH2) (Homo sapiens, UniProt Q12809). Description: Inhibition of human ERG at 10 uM by manual patch clamp assay relative to control.
A short description of data set [14]: Drug uptake in blood of Lewis rat collagen-induced arthritis model at 10 mg/kg, po qd administered on day 15 post immunization measured at 8 hrs on day 18. Type of data set: ADME, organism-based. Also noted: dose 10 mg/kg, route oral. The conditions noted are these: read-out: Drug uptake. The gist of the method: as §1
For data set [15], the species on record is Rattus norvegicus. Description: Hepatotoxicity in rat assessed as portal inflammation measured for 4 weeks by GLP study. The settings on record: in vivo, 672 h. Type of data set: toxicity, organism-based.
Data set [16] is filed under the species Rattus norvegicus. Description: Hepatotoxicity in rat assessed as bile plugs measured for 4 weeks by GLP study. In kind it is toxicity, organism-based. The settings on record: in vivo, 672 h.

Sequence of Serine/threonine-protein kinase PAK 5 (Q9P286 whole entry): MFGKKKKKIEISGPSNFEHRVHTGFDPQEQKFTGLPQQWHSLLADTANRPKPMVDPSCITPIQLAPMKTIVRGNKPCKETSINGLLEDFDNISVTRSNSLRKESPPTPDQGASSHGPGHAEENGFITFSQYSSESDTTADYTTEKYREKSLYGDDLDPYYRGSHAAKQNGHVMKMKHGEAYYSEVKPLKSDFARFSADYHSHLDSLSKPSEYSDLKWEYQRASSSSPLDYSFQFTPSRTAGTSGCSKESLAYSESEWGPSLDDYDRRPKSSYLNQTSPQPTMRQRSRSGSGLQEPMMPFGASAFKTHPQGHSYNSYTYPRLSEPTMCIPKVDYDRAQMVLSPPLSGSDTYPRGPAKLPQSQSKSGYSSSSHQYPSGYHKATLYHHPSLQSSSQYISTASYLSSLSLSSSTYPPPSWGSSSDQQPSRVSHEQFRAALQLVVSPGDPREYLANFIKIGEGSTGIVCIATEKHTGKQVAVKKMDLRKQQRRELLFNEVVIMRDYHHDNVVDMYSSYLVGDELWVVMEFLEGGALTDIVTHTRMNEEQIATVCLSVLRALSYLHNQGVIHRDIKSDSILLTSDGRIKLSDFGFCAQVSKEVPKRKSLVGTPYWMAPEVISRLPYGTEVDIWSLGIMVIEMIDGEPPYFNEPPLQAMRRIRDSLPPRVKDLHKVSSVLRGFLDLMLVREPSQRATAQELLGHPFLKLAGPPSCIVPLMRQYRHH
Sequence of hERG (KCNH2) (Q12809 whole entry): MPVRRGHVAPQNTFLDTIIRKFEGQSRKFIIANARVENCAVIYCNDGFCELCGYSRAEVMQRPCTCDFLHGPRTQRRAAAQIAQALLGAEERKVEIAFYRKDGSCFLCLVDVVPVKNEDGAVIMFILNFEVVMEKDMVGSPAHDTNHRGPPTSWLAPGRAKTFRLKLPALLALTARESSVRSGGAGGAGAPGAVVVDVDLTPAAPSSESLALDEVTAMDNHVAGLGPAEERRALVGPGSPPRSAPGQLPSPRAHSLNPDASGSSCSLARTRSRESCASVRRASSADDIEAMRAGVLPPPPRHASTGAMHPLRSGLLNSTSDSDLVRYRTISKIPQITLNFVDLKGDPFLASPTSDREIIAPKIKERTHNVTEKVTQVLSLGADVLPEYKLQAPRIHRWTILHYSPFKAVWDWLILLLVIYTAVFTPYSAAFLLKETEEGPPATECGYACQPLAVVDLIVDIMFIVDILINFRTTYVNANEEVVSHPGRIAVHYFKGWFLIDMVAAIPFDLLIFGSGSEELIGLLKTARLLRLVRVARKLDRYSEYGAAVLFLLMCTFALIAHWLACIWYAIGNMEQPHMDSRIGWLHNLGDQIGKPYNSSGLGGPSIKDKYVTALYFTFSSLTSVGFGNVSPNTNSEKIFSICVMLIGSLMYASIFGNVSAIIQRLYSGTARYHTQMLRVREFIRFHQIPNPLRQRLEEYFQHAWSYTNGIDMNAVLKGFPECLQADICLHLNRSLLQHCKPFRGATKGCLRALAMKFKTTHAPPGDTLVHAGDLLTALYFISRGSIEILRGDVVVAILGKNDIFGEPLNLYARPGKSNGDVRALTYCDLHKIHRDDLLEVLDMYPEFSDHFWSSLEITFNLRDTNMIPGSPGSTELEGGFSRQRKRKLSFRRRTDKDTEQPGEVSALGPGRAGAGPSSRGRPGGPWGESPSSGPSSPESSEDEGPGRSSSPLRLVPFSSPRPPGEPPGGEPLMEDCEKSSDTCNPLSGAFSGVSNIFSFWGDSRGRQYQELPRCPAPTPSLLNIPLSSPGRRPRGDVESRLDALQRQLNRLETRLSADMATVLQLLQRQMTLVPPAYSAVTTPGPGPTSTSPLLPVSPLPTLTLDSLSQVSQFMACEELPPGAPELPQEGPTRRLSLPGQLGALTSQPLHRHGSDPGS

The term IC50 denotes the concentration at which inhibition is half-maximal. In general, Kd refers to the concentration at which binding is half-saturated. Low values mean tighter binding, high ones weaker binding. One may read the bioavailability as the share of a dose that reaches the circulation, judged against a reference dose that is usually intravenous. The low end stands for poor availability, the high end for good availability. What is called MRT is the average time that molecules of a dose stay in the body. In general, inhibition refers to how much of the control response was suppressed. Higher therefore signals strong suppression. In the case of `NC(=O)c1nnc(N[C@@H]2CCCC[C@@H]2N)nc1Nc1cccc2cc[nH]c12`, the 50% inhibitory concentration (IC50) turned out to be 189 nM in the data set on Rattus norvegicus [1] and 35 nM in data set [6]. Besides, the values for the Kd in [2] and in [9] were 140 nM and 12 nM, respectively. For the same compound, the clearance in [3] is 11 mL/min/kg. The results for the concentration at 4 h in data set [4] and in data set [8] were 2890 nM and 126 nM, respectively. Besides, the Vd in data set [5] was 6.8 L/kg. Further, the concentration at 24 h was 35 nM in data set [7] and 300 nM in data set [10]. The concentration at 8 h in data set [11] is 1720 nM; in [14] it was 349 nM. The compound further had a bioavailability in data set [12] of 60%. Besides, the MRT in [13] is 8.4 h. In addition, 10 µM produced 0% inhibition against hERG (KCNH2). Besides, the Activity entry in the data set filed under Rattus norvegicus [15] and in the data set listed under Rattus norvegicus [16] was “Toxic” in each case.
